Fewer inactive variants are shown than the library holds.

B1: tRNA (parent)
chain: CUCUCGGUAGCCAAGUUGGUUUAAGGCGCAAGACUUUAAUUUAUCACUACGAAAUCUUGAGAUCGGGCGUUCGACUCGCCCCCGGGAGAUUUUUUCCUCGAGCAA

In the data set the parent is B1. Description: nonsense suppression (GFP-seq) (ratio to wild type); higher = more function; SUP4oc tRNA, yeast GFP reporter sort-seq. An outline of the steps:
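To measure nonsense suppression, tRNA variants from a library carrying ~3% random mutations were integrated into the yeast genome alongside RFP and a GFP ochre reporter under galactose control. Growth took place in raffinose/galactose medium supplemented with 80 mg/L adenine, followed by sorting into GFP/RFP bins and Illumina sequencing of each bin (phred ≥30). For each variant with ≥100 reads and ≥30 cells, the bin median GFP/RFP values were weighted by its estimated cell share per bin and referenced to the unmutated parent tRNA.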
Turning to CUCUCGGUAGCCAAGUGGGUUUAAGGCGCAAGACUUUAAUUUAUCACUACGAAAUCUUGAGAUCGGGCGUUCGACUCGCCCCAGGGAGAUUUUUUCCUCGAGCAA [U17G C83A], the nonsense suppression was at most 0.026.

Regarding CUCUCGGUAGCCAAGUGGGUUUAAGGCGCAAGACUUUAAUUUAUCACUACGAAAUCUUGCGAUCGGGCGUUCGACUCGCCCCCGGGAGAUUUUUUCCUCGAGCAA [U17G A60C], the nonsense suppression turned out to be 0.188.

Regarding CUCUCGGUAGCCAAGUGGGUUUAAGGCGCAAGACUUUAAUUUAUCACUACGAACUCUUGAGAUCGGGCGUUCGACUCGCCCCCGGGAGAUUUUUUCCUCGAGCAA [U17G A54C], the nonsense suppression is 0.64.

In the case of CUCUCGGUAGCCAAGUGGGUUUAAGGCGCAAGACUUUAAUUUAUCACUACGAAUUCUUGAGAUCGGGCGUUCGACUCGCCCCCGGGAGAUUUUUUCCUCGAGCAA [U17G A54U], the nonsense suppression was 1.16.

CUCUCGGUAGCCAAGUGGGUUUAAGGCGCAAGACUUUAAUUUAUCACUACGAAAUCUUGACAUCGGGCGUUCGACUCGCCCCCGGGAGAUUUUUUCCUCGAGCAA [U17G G61C]: the nonsense suppression came to 0.371.

Consider CUCUCGGUAGCCAAGUGGGUUUAAGGCGCAAGACUUUAAUUUAUCACUACGAAAUCUUGAUAUCGGGCGUUCGACUCGCCCCCGGGAGAUUUUUUCCUCGAGCAA [U17G G61U], for which the nonsense suppression came to 0.832.

CUCUCGGUAGCCAAGUGGGUUUAAGGCGCAAGUCUUUAAUUUAUCACUACGAAAUCUUGAGAGCGGGAGUGCGACUCGCCCCCGGGAGAUUUUUUCCUCGAGCAA [U17G A33U U63G C68A U71G]: the nonsense suppression is at most 0.026.

In the case of CUCUCGGUAGCCAAGUGGUUUUAAGGCGCAAGACUUUAAUUUAUCACUACGAAAUCUUGAGAUCGGGCGUUCGACUCGCCCCCGGGAGAUUUUUUCCUCGAGCAA [U17G G19U], the nonsense suppression amounted to 1.05.

In the case of CUCUCGGUAGCCAAGUGGAUUUAAGGCGCAAGACUUUAAUUUAUCACUACGAAAUCUUGAGAUCGGGCGUUCGACUCGCCCCCGGGAGAUUUUUUCCUCGAGCAA [U17G G19A], the nonsense suppression is 0.204.

CUCUCGGUAGCCAAGUGGGUUUAAGGCGCAAGACUUUAAUUUAUCACUACGAAAUCUUGAGAUCGUGCAUUCGACUCGCCCCCGGGAGAUUUUUUCCUCGAGCAA [U17G G66U G69A]: the nonsense suppression is at most 0.026.

For CUCUCGGUAGCCAAGUGGGUCUAAGGCGCAAGACUUUAAUUUAUCACUACGAAAUCUUGAGAUCGGGCGUUCGACUCGCCCCCGGGAGAUUUUUUCCUCGAGCAA [U17G U21C], the nonsense suppression turned out to be 1.05.

As for CUCUCGGUAGCCAAGUGGGUAUAAGGCGCAAGACUUUAAUUUAUCACUACGAAAUCUUGAGAUCGGGCGUUCGACUCGCCCCCGGGAGAUUUUUUCCUCGAGCAA [U17G U21A], the nonsense suppression turned out to be 1.16.

Take CUCUCGGUAGCCAAGUGGGUGUAAGGCGCAAGACUUUAAUUUAUCACUACGAAAUCUUGAGAUCGGGCGUUCGACUCGCCCCCGGGAGAUUUUUUCCUCGAGCAA [U17G U21G]: the nonsense suppression stood at 0.717.

With CUCUCGGUAGCCAAGUGGGUUUCAGGCGCAAGACUUUAAUUUAUCACUACGAAAUCUUGAGAUCGGGCGUUCGACUCGCCCCCGGGAGAUUUUUUCCUCGAGCAA [U17G A23C], the nonsense suppression is at most 0.026.

CUCUCGGUAGCCAAGUGGGUUUAAGGCGCAAUACUUUAAUUUAUCACUACGAAAACCUGAGAUCGGGCGUUCGACCCGCCCCCGGGAGAUUUUUUCCUCGAGCAA [U17G G32U U55A U57C U76C]: the nonsense suppression is at most 0.026.

On to CUCUCGGUAGCCAAGUGGGUUUAAGGCGCAAGACUUUAAUUUAUCACUACGAAAUCUUGAGAUCGGACGUUCGACUCGCCCCCGGGAGAUUUUUUCCUCGAGCAA [U17G G67A], for which the nonsense suppression was 0.0593.

CUCUCGGUAGCCAAGUCGGUUUAAGGCGCAAGACUUUAAUUUAUCACUACGAAACCUUGAGAUCGGGCGUUCGACUCGCCCCCGGGAGAUUUUUUCCUCGAGCAA [U17C U55C]: the nonsense suppression stood at 0.444.

With CUCUCGGUAGCCAAGUGGGUUUAAGGCGCAAGACUUUAAUUUAUCACUACGAAAUCUUGAGAUCGGGCGUUCGACUCGUCCCCGGGAGAUUUUUUCCUCGAGCAA [U17G C79U], the nonsense suppression worked out at 0.764.

With CUCUCGGUAGCCAAGUGGGUUUAAGGCGCAAGACUUUAAUUUAUCACUACGAAAUCUUGAGAACGGGCGUUCGAAUCGCCCCCGAGAGAUUUUUUCCUCGAGCAA [U17G U63A C75A G85A], the nonsense suppression amounted to 1.08.

Regarding CUCUCGGUAGCCAAGUGGGUGUAAGGCGCAAGACUUUAAUUUAUCACUACGAAAUCUUGAUAUCGGGCGUUCGACUCGCCCCCGGGAGAUUUUUUCCUCGAGCAA [U17G U21G G61U], the nonsense suppression amounted to 0.0263.

In the case of CUCUCGGUAGCCAAGUGGGUUUAAGGCGCAAGACUUUAAUUUAUCACUACGAAAUCUUGAGAUCGGGCGUUCGAUUCGCCCCCGGGGGAUUUUUUCCUCGAGCAA [U17G C75U A87G], the nonsense suppression came to 0.77.

Regarding CUCUCGGUAGCCAAGUCGGGUUAAGGCGCAAGACUUUAAUUUAUCACUACGAAAUCUUGAGAUCGGGCGUUCGACUCGCCCCCGGGAGAUUUUUUCCUCGAGCAA [U17C U20G], the nonsense suppression was found to be 1.25.

For the variant CUCUCGGUAGCCAAGUCGGUUUAAGGCGCAAGACGUUAAUUUAUCACUACGAAAUCUUGACAUCGGGCGUUCGACCCGCCCCCGGGAGAUUUUUUCCUCGAGCAA [U17C U35G G61C U76C], the nonsense suppression is at most 0.026.

For the variant CUCUCGGUAGCCAAGUCGGUGUAAGGCGCAAGACUUUAAUUUAUCACUACGAAAUCUUGAGAUCGGGCGUUCGACUCGCCCCCGGGAGAUUUUUUCCUCGAGCAA [U17C U21G], the nonsense suppression was determined as 0.801.

As to CUCUCGGUAGCCAAGUGGGUUUAAGGCGCAAGACUUUAAUUUAUCACUACGAAAUCUUGAGACCGGGCGUUCGACUCGCCCCCGGGAGAUUUUUUCCUCGAGCAA [U17G U63C], the nonsense suppression was 0.799.

For the variant CUCUCGGUAGCCAAGUCGGUUUAAGGCGCAAGACUUUAAUUUAUCACUACGAAAUCUUGAGAACGGGCGUUGGACUCGCCCCCGGGAGAUUUUUUCCUCGAGCAA [U17C U63A C72G], the nonsense suppression was at most 0.026.

With CUCUCGGUAGCCAAGUGGCUAUAAGGCGCAAGACUUUAAUUUAUCACUACGAAAUCAUGAGAUCGGGCGUUCGACUCUCCCCCGGGAGAUUUUUUCCUCGAGCAA [U17G G19C U21A U57A G78U], the nonsense suppression is at most 0.026.

Source of the values: the RNAGym collection of RNA variant scans (doi:10.1101/gad.245936.114).
